# RGS4 block: human RGS4 inhibition. B-score at 10 µM. P49798. HEK293 M3R/RGS4 inducible, Fluo-4 calcium flux; active compounds read high; triggered by carbachol at its EC20. actives 0.45% (n = 310,000). AID 463165;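 active = B-score, a plate-corrected calcium signal, over three deviations above library mean, with baseline fluorescence within five deviations of library mean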;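 also: RGS4 expression induced by doxycycline in cells with stable M3 receptor; B-score is computed from the integrated fluorescence ratio over baseline after carbachol; higher B-score means a larger calcium signal and so more RGS4 inhibition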
# Target sequence (P49798 whole entry, looked up): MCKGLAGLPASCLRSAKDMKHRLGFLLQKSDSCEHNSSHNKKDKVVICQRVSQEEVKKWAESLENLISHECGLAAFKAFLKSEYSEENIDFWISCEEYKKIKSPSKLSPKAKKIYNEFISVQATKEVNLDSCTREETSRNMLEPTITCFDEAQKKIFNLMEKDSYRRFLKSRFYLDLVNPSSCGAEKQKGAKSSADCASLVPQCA
# MrgX1 PAM: human MrgX1 positive allosteric modulation, primary screen. Q96LB2. MrgX1-HEK293, Fluo-4 calcium flux, FDSS; active compounds read high. B-score at 10 µM. actives 0.63% (n = 310,000). AID 588675;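 active = plate-corrected calcium response at least 3 library SD above typical, normal starting fluorescence, not activating the receptor alone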;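 also: compound read alongside a low EC10 to EC30 dose of BAM8-22 agonist; peak minus trough fluorescence over baseline measured at the second addition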
# Target sequence (Q96LB2 whole entry, looked up): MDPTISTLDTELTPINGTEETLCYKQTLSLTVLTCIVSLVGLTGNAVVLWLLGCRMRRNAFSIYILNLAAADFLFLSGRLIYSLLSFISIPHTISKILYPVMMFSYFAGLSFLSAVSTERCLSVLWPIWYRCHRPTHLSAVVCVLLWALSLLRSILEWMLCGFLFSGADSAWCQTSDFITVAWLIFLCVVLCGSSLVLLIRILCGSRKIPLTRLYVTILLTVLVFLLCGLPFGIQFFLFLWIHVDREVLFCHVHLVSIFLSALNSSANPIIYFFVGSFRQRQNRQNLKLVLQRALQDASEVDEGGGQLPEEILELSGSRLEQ
# MrgX1 ag: agonists of human MrgX1 receptor; AID 588627; actives 0.44% (n = 310,000); MrgX1-HEK293 cells, Fluo-4 calcium fluorescence, agonist mode; active compounds read high; B-score at 10 µM; Q96LB2;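 active = calcium response B-score plate-corrected fluorescence ratio at least 3 library SD, with starting fluorescence B-score inside 5 SD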
#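 Test system: Stable human MrgX1 HEK293 cell line | Schedule: Overnight plating before 1 h dye loading | Read-out basis: Baseline-normalised fluorescence change ratio, B-scored | Detection: Kinetic calcium dye fluorescence, Fluo-4 NW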
# MrgX1 antag: blocks BAM8-22 activation of human MrgX1 receptor; Q96LB2; MRGX1-HEK293 calcium flux, Fluo-4, BAM8-22 antagonism; active compounds read low; B-score at 10 µM; actives 1.3% (n = 310,000);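 active = calcium-response B-score plate-corrected more than 3 library SD below zero, starting fluorescence within 5 deviations, no agonist response on first addition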;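 also: peak minus trough fluorescence over baseline after final BAM8-22 challenge near maximal dose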
# RGS4 pot: RGS4 potentiation or activation; HEK293 M3R/inducible RGS4, carbachol calcium flux Fluo4; active compounds read low; B-score at 10 µM; AID 463111; actives 0.92% (n = 310,000);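 active = B-score of the integrated calcium signal more than 4 SD below the library mean, with starting fluorescence not abnormally high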;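 also: negative B-score means reduced calcium response which marks RGS4 activation or potentiation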
#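 Material: Inducible-RGS4 HEK293 cells carrying M3 receptor; also added: carbachol at ECmax as muscarinic agonist stimulus; incubation: compound preincubation 20 min at room temperature before agonist; signal: Fluo4-AM (2 µM) calcium-flux fluorescence, kinetic read; measure: integrated calcium ratio converted to B score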
# MrgX1 PAM conf: reconfirmed allosteric activator of human MrgX1 receptor. shares compounds with MrgX1 PAM. MrgX1-HEK293, Fluo-4 calcium fluorescence, FDSS. activation (ratio percentage), % at 10 µM. actives 13% (n = 1,200). AID 602413;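 active = ratio at least 3 SD above the weak peptide control, stable starting fluorescence, no direct agonism earlier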;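 also: compound followed by low BAM8-22 agonist challenge near EC20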
# MrgX1 antag conf: human MrgX1 receptor antagonism, re-confirmation screen; remaining BAM8-22 calcium response % of control (active compounds read low), % at 10 µM; MrgX1-HEK293, BAM8-22 calcium flux, Fluo-4; active compounds read low; actives 19% (n = 2,300); shares compounds with MrgX1 antag;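 active = remaining agonist calcium response no higher than 100% minus 3 SD of agonist-only control wells, with starting fluorescence near control levels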;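 also: agonist BAM8-22 given at a near maximal EC90 to ECmax level; peak minus minimum fluorescence divided by baseline after agonist addition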
# HEK293 Ca flux: counter-screen for MrgX1 antagonists: effect in parental HEK293 cells; shares compounds with MrgX1 antag; Fluo-4 calcium fluorescence, FDSS; fluorescence ratio F(max-min)/F0 at 10 µM; actives 2% (n = 4,000); AID 624111;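 active = duplicate-averaged calcium fluorescence ratio at least three times the standard deviation of buffer wells, a nonspecific response in parental cells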
# HEK293 Ca counter: activity in parental HEK293 cells without MrgX1 | shares compounds with MrgX1 antag | parental HEK293 calcium flux, Fluo-4 fluorescence ratio; active compounds read high | fluorescence ratio F(max-min)/F0 at 10 µM | actives 0.4% (n = 4,000);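 active = calcium fluorescence ratio, averaged over duplicates, at least 3 SD of the buffer-well ratio, meaning a nonspecific response in receptor-free cells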;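 also: untransfected parental HEK293 lacking MrgX1 used as counterscreen for MrgX1 allosteric activators; fluorescence change taken during the second addition on a kinetic imager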
# HEK293 Ca cntr2: counter-screen for MrgX1 activators: effect in parental HEK293 cells; fluorescence ratio F(max-min)/F0 at 10 µM; Fluo-4 calcium fluorescence (FDSS); active compounds read high; actives 8.7% (n = 4,000); shares compounds with MrgX1 antag;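 active = calcium fluorescence ratio at least three times the spread of buffer wells, meaning a non-specific response in parental cells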
# The depositor's hits bear a star; i = inactive; . = no result shown. A selection: hits, their analogues and other compounds. The true share with any hit is near 3.5%.
SMILES,RGS4 block,MrgX1 PAM,MrgX1 ag,MrgX1 antag,RGS4 pot,MrgX1 PAM conf,HEK293 Ca flux,HEK293 Ca counter,HEK293 Ca cntr2,others
CC(C)c1ccc(C(N)=S)cc1,i,14*,i,i,i,i,i,i,i,
Cc1ccc2nc(Cl)c(-c3ccccc3)cc2c1,i,8.3*,i,i,i,i,i,i,i,
CN1CCN(C(=O)c2cc([N+](=O)[O-])cc([N+](=O)[O-])c2)CC1,i,i,i,i,i,.,.,.,.,
O=C(COc1ccc2ccccc2c1Br)Nc1ncn[nH]1,i,i,i,-4.5*,i,.,i,i,i,MrgX1 antag conf=i
CC(C)NC(=O)CN(C(=O)CCC(=O)Nc1nccs1)c1ccc2c(c1)OCO2,i,i,i,i,i,.,.,.,.,
CCCCCCSc1cc(-c2nc3cc(C)ccn3c2NC2CCCCC2)ccc1OC,i,i,i,i,i,.,.,.,.,
COc1ccc(S(=O)(=O)/N=C2/C=CC(=O)C(C)=C2C)cc1,i,i,i,i,i,.,.,.,.,
O=C(NC(=S)Nc1cc(S(=O)(=O)N2CCOCC2)ccc1N1CCOCC1)C1CCCC1,i,7.1*,i,i,i,6.4%*,i,i,i,
CCOc1ncccc1C(=O)NNC(=O)c1ccccc1-n1cccc1,i,i,i,i,i,.,.,.,.,
COc1cc(-c2nnc(CSc3nnc(Nc4ccc(C(C)C)cc4)s3)o2)cc(OC)c1OC,i,i,i,i,i,.,.,.,.,
COc1cccc2c(=O)c(C(=O)O)c[nH]c12,i,i,i,i,i,.,.,.,.,
c1ccc(CNc2ncnc3c2cnn3-c2ccccc2)cc1,i,i,i,i,i,.,.,.,.,
COc1ccc(N2CC(O)(c3ccc(F)cc3)[N+]3=C2CCCC3)cc1 (centres undefined),i,i,i,i,i,.,.,.,.,
O=C1CC(c2ccco2)CC(O)=C1C=Nc1cc(Cl)ccc1O (centres undefined),i,10*,i,i,i,41%*,i,i,i,
COc1ccc(NC(=O)C(=O)Nc2cccc3cccnc23)cc1OC,i,i,i,i,i,.,.,.,.,
CCOC(=O)c1nn(-c2ccc(F)cc2)cc1O,i,8.4*,i,i,i,i,i,i,i,
O=C(c1ccc(N2C(=O)C3C4CC(C(Br)C4Br)C3C2=O)cc1)N1CCCCC1 (centres undefined),i,.,.,.,i,.,.,.,.,
Nc1ncnc2nc(N3CCN(C(=O)c4ccccc4)CC3)[nH]c12,i,17*,i,i,i,i,i,i,i,
O=C(NCCNc1ccc(Cl)cc1[N+](=O)[O-])c1cccnc1,i,i,i,i,i,.,.,.,.,
COc1ccc(C(=O)c2ccc(N(C)C)cc2)c(OC)c1,i,8.7*,i,i,i,i,i,i,i,
CN(C)c1ccc(/C=C(\Cl)c2nc3ccccc3s2)cc1,.,i,i,i,.,.,.,.,.,
Cc1ccc(N2C(=O)C3NN=C(C(=O)OCc4ccccc4)C3C2=O)cc1 (centres undefined),i,i,i,i,i,.,.,.,.,
S=c1nc[nH]c2c1sc1nc(N3CCOCC3)c3c(c12)CCCC3,i,7.4*,i,i,i,i,i,i,i,
CSCC[C@H](NC(=O)N1CCn2c1nc1ccccc12)C(=O)N1CCCCC1,i,10*,i,i,i,i,i,i,i,
CC(C)(C)CC(=O)Nc1cc2c3c(c1)CC(=O)N3CCC2,i,i,i,i,i,.,.,.,.,
SMILES,RGS4 block,MrgX1 PAM,MrgX1 ag,MrgX1 antag,RGS4 pot,MrgX1 PAM conf,HEK293 Ca flux,HEK293 Ca counter,HEK293 Ca cntr2,others
COc1ccc(S(=O)(=O)n2nc(OC(C)=O)cc2N(C(C)=O)C(C)=O)cc1,i,13*,i,i,i,i,i,i,i,
O=S(=O)(Nc1nc2ccccc2s1)c1ccc(Cl)s1,i,9.1*,i,-5.3*,i,i,i,i,i,MrgX1 antag conf=i
Nc1nc(C23CC4CCC(CC(C4)C2)C3)cs1,i,7.1*,i,i,i,i,i,i,i,
CCCc1nc(NC(=O)c2ccccc2)nc(NC(=O)c2ccccc2)n1,i,i,i,i,i,.,.,.,.,
CC(C)(C)c1ccc(C2=CC(c3ccccc3)n3ncnc3N2)cc1 (centres undefined),i,9.3*,i,i,i,i,i,i,57*,
CCOC(=O)c1c(C)[nH]c(C(=O)CN2C(=O)NC(CC)(c3ccccc3)C2=O)c1C (centres undefined),i,i,i,i,i,.,.,.,.,
Cc1ccc(N(CC(=O)NC(C)C)C(=O)CCC(=O)Nc2nccs2)cc1C,i,i,i,i,i,.,.,.,.,
COc1ccc(/C=C/C(=O)c2cc(Cl)cc(Cl)c2O)c(OC)c1,i,i,i,i,i,.,.,.,.,
CCc1cc(C(=O)Nc2cc(S(=O)(=O)N(C)C)ccc2C)sc1C,i,8.4*,i,i,i,i,i,i,i,
Cc1ccccc1C(=O)N=c1c(C#N)cc2c(=O)n3cccc(C)c3nc2n1Cc1ccco1,i,i,i,i,i,.,.,.,.,
C=C(C)CSc1nc2c(c(=O)[nH]c(=O)n2C)n1Cc1ccccc1,i,i,i,-4.8*,i,.,i,i,i,MrgX1 antag conf=83%*
COc1ccc(-c2cc(C(=O)NNC(=S)NC(=O)c3c(-c4ccccc4)noc3C)[nH]n2)cc1,i,i,i,i,i,.,.,.,.,
C/C(=N/OCC(=O)Nc1ccc(C)cc1C)c1cccs1,i,27*,i,i,i,3.9%*,i,i,i,
CCC(c1nnnn1CCc1ccccc1)N1CCN(c2ccc(OC)cc2)CC1 (centres undefined),i,7.7*,i,i,i,i,i,i,i,
CNc1nc(Sc2ccccc2)cc(C(F)(F)F)n1,i,22*,i,i,i,i,i,i,i,

# Assay outcomes deposited in PubChem BioAssay by Johns Hopkins Ion Channel Center.
